Key:
LoVo [1] = assay: Cytotoxicity against human doxorubicin resistant LoVo cells after 48 hrs by SRB assay; format: functional; details: for CC50: read-out: LC50 (the source's name)
In short: (§1)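 Cells grown in RPMI 1640 with 10% FBS and penicillin/streptomycin at 37 °C and 5% CO₂, trypsinized, then seeded at 5 × 10³/well. After 18 h drug-free attachment, samples in DMSO/EtOH/PBS (0.5:0.5:99) were added for 48 h continuous exposure. Cells were fixed with cold TCA (1 h, 4 °C) and stained with SRB (10 min). Tris-solubilized stain read at 490 nm. Triplicate wells, mean ± SD; GI₅₀ derived.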

HT-29 = assay: Cytotoxicity against human HT29 cells after 48 hrs by SRB assay; format: functional, cell-based; details: Homo sapiens, HT-29, 48 h; for CC50: read-out: LC50 (the source's name); in short: as §1
[2] = Cytotoxicity against human HeLa-APL cells after 48 hrs by SRB assay; format: functional; in short: as §1
HeLa = assay: Cytotoxicity against human HeLa cells after 48 hrs by SRB assay; format: functional; details: for CC50: read-out: LC50 (the source's name); in short: as §1
DU-145 = assay: Cytotoxicity against human DU145 cells after 48 hrs by SRB assay; format: functional, cell-based; details: Homo sapiens, DU-145, 48 h; for GI50: read-out: GI50; for CC50: read-out: LC50 (the source's name); in short: as §1
PANC-1 = assay: Cytotoxicity against human PANC1 cells after 48 hrs by SRB assay; format: functional; details: PANC-1, 48 h; for CC50: read-out: LC50 (the source's name); in short: as §1
SK-MEL-28 = assay: Cytotoxicity against human SK-MEL-28 cells after 48 hrs by SRB assay; format: functional, cell-based; details: Homo sapiens, SK-MEL-28, 48 h; for GI50: read-out: GI50; for CC50: read-out: LC50 (the source's name); in short: as §1
LoVo [3] = assay: Cytotoxicity against human LoVo cells after 48 hrs by SRB assay; format: functional; details: for CC50: read-out: LC50 (the source's name)
K562 = assay: Cytotoxicity against human K562 cells after 48 hrs by SRB assay; format: functional; details: K562, 48 h; for CC50: read-out: LC50 (the source's name); in short: as §1
A549 = assay: Cytotoxicity against human A549 cells after 48 hrs by SRB assay; format: functional, cell-based; details: Homo sapiens, A549, 48 h; for GI50: read-out: GI50; in short: as §1
LNCaP = assay: Cytotoxicity against human LNcaP cells after 48 hrs by SRB assay; format: functional; details: for CC50: read-out: LC50 (the source's name); in short: as §1
SK-BR-3 = assay: Cytotoxicity against human SKBR3 cells after 48 hrs by SRB assay; format: functional; details: SK-BR-3, 48 h; for GI50: read-out: GI50; for CC50: read-out: LC50 (the source's name); in short: as §1
[4] = Cytotoxicity against human IGROV cells after 48 hrs by SRB assay; format: functional; details: for CC50: read-out: LC50 (the source's name); in short: as §1
[5] = Cytotoxicity against human IGROV-ET cells after 48 hrs by SRB assay; format: functional; details: for CC50: read-out: LC50 (the source's name); in short: as §1

| Structure (SMILES) | GI50 (LoVo [1]) [nM] | TGI (LoVo [1]) [nM] | CC50 (LoVo [1]) [nM] | GI50 (HT-29) [nM] | TGI (HT-29) [nM] | CC50 (HT-29) [nM] | GI50 [2] [nM] | LC50 (concentration giving 50% net cell kill) [2] [nM] | TGI [2] [nM] | GI50 (HeLa) [nM] | TGI (HeLa) [nM] | CC50 (HeLa) [nM] | TGI (DU-145) [nM] | GI50 (DU-145) [nM] | CC50 (DU-145) [nM] | CC50 (PANC-1) [nM] | CC50 (SK-MEL-28) [nM] | GI50 (LoVo [3]) [nM] | TGI (LoVo [3]) [nM] | CC50 (LoVo [3]) [nM] | further results |
| --- | --- | --- | --- | --- | --- | --- | --- | --- | --- | --- | --- | --- | --- | --- | --- | --- | --- | --- | --- | --- | --- |
| C/C=C1\NC(=O)[C@H](Cc2ccccc2)NC(=O)[C@@H](C(C)C)NC(=O)[C@@H]([C@H](C)CC)NC(=O)[C@H](NC(=O)[C@H](NC(=O)[C@H](CCCN)NC(=O)[C@H]2CCCN2C(=O)[C@H](NC(=O)[C@@H](NC(=O)[C@@H](NC(=O)[C@@H](CC2CCCCC2)NC(=O)CCCC(C)C)[C@@H](C)O)C(C)C)C(C)C)[C@H](C)CC)[C@H](C)OC(=O)[C@H](C(C)C)NC1=O | 825 | 746 | 247 | 2010 | 2310 | 2650 | 1450 | 1140 | 1290 | 1300 | 1090 | 917 | 1200 | 1410 | 1030 | 2440 | 1230 | 2090 | 2130 | 2180 | TGI (SK-MEL-28): 1470 nM; GI50 (SK-MEL-28): 1730 nM; GI50 (K562): 2100 nM; TGI (K562): 3070 nM; CC50 (K562): 2340 nM; LC50 (A549): 1770 nM; TGI (A549): 2180 nM; GI50 (A549): 1970 nM; GI50 (LNCaP): 2980 nM; TGI (LNCaP): 3460 nM; CC50 (LNCaP): 1720 nM; TGI (SK-BR-3): 862 nM; GI50 (SK-BR-3): 789 nM; CC50 (SK-BR-3): 4990 nM; TGI [4]: 8320 nM; GI50 ([4]; read-out: GI50): 1270 nM; CC50 [4]: 401 nM; TGI [5]: 1230 nM; GI50 ([5]; read-out: GI50): 1090 nM; CC50 [5]: 373 nM |
| C/C=C1\NC(=O)[C@H](Cc2ccccc2)NC(=O)[C@@H](C(C)C)NC(=O)[C@@H]([C@H](C)CC)NC(=O)[C@H](NC(=O)[C@H](NC(=O)[C@H](CCCN)NC(=O)[C@H]2CCCN2C(=O)[C@H](NC(=O)[C@H](CCC2CCCCC2)NC(=O)[C@@H](NC(=O)[C@@H](CC2CCCCC2)NC(=O)CCCC(C)C)[C@@H](C)O)C(C)C)[C@H](C)CC)[C@H](C)OC(=O)[C@H](C(C)C)NC1=O | 1210 | 1530 | 9670 | 2900 | 2700 | 2490 | 4340 | 1660 | 3500 | 2950 | 3510 | 1770 | 2550 | 3300 | 1350 | 1640 | 1490 | 2810 | 3010 | 3220 | TGI (SK-MEL-28): 3090 nM; GI50 (SK-MEL-28): 3180 nM; GI50 (K562): 1790 nM; TGI (K562): 1790 nM; CC50 (K562): 1790 nM; LC50 (A549): 1670 nM; TGI (A549): 3240 nM; GI50 (A549): 3600 nM; CC50 (LNCaP): 1380 nM; TGI (SK-BR-3): 1690 nM; GI50 (SK-BR-3): 2060 nM; CC50 (SK-BR-3): 703 nM; CC50 [4]: 7300 nM; CC50 [5]: 968 nM |
| C/C=C1\NC(=O)[C@H](Cc2ccccc2)NC(=O)[C@@H](C(C)C)NC(=O)[C@@H]([C@H](C)CC)NC(=O)[C@H](NC(=O)[C@H](NC(=O)[C@H](CCCN)NC(=O)[C@H]2CCCN2C(=O)[C@H](NC(=O)[C@H](CCCN)NC(=O)[C@@H](NC(=O)[C@H](NC(=O)CCCC(C)C)C(C)C)[C@@H](C)O)C(C)C)[C@H](C)CC)[C@H](C)OC(=O)[C@H](C(C)C)NC1=O | 7590 | 7660 | 3710 | 4610 | 4910 | 2350 | 1110 | 1270 | 1190 | 1280 | 1070 | 898 | 1330 | 1230 | 1440 | 2290 | 1290 | 3610 | 4540 | 3900 | GI50 (PANC-1): 1730 nM; TGI (PANC-1): 2080 nM; TGI (SK-MEL-28): 1410 nM; GI50 (SK-MEL-28): 1520 nM; GI50 (K562): 218 nM; TGI (K562): 950 nM; CC50 (K562): 1910 nM; LC50 (A549): 1810 nM; TGI (A549): 3670 nM; GI50 (A549): 2920 nM; GI50 (LNCaP): 1760 nM; TGI (LNCaP): 2730 nM; CC50 (LNCaP): 1390 nM; TGI (SK-BR-3): 5240 nM; GI50 (SK-BR-3): 4460 nM; CC50 (SK-BR-3): 1050 nM; CC50 [4]: 758 nM; TGI [5]: 1340 nM; GI50 ([5]; read-out: GI50): 1350 nM; CC50 [5]: 638 nM |
| C/C=C1\NC(=O)[C@H](Cc2ccccc2)NC(=O)[C@@H](C(C)C)NC(=O)[C@@H]([C@H](C)CC)NC(=O)[C@H](NC(=O)[C@H](NC(=O)[C@H](CCCNC(=O)C(F)(F)F)NC(=O)[C@H]2CCCN2C(=O)[C@H](NC(=O)[C@@H](NC(=O)[C@@H](NC(=O)[C@H](NC(=O)CC[C@@H](C)CC)C(C)C)[C@@H](C)OC(=O)C(F)(F)F)C(C)C)C(C)C)[C@H](C)CC)[C@H](C)OC(=O)[C@H](C(C)C)NC1=O | 363 | 396 | 1130 | 329 | 355 | 381 | 849 | 679 | 778 | 656 | 597 | 543 | 1170 | 1460 | 931 | 1570 | 1140 | 276 | 284 | 294 | CC50 (K562): 1710 nM; LC50 (A549): 1180 nM; TGI (A549): 1200 nM; GI50 (A549): 1230 nM; GI50 (LNCaP): 1140 nM; TGI (LNCaP): 1720 nM; CC50 (LNCaP): 1330 nM; TGI (SK-BR-3): 322 nM; GI50 (SK-BR-3): 331 nM; CC50 (SK-BR-3): 313 nM; GI50 [4]: 397 nM; GI50 ([4]; read-out: GI50): 373 nM; CC50 [4]: 281 nM; GI50 [5]: 911 nM; GI50 ([5]; read-out: GI50): 770 nM; CC50 [5]: 2480 nM |
